Reference: ChEMBL document CHEMBL4130539, “Novel ureidopropanamide based N-formyl peptide receptor 2 (FPR2) agonists with potential application for central nervous system disorders characterized by neuroinflammation” (Eur J Med Chem, 2017)
Calls of active or inactive are those of the source. The calls are words filed in the database; no cut-off is given here.

Tests used:
[1] = Intrinsic clearance in rat liver microsomes at 10 uM preincubated for 10 mins followed by NADPH addition by liquid chromatographic method; assay type: ADME, microsome
[2] = tested on: Microglia; assay: Anti-inflammatory activity in Sprague-Dawley rat primary microglia cells assessed as inhibition of LPS-induced IL-1beta level up to 10 uM pretreated for 1 hr followed by LPS stimulation for 24 hrs in presence of FPR2 antagonist WRW4 by ELISA; assay type: functional, cell-based
In short: (§1)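 Primary microglia from cortices of 1–2-day-old Sprague-Dawley rats, shaken off mixed cultures at day 9 in vitro, >95% Iba-1/CD11b-positive, used 2 days after plating. Agonist added 1 h before LPS (E. coli 0111:B4, 100 ng/ml) for 24 h; WRW4 given 30 min before agonist where stated. Medium NO by Griess reaction (540 nm); TNF-α and IL-1β by ELISA. Data as % of vehicle-treated control.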

[3] = tested on: Microglia; assay: Anti-inflammatory activity in Sprague-Dawley rat primary microglia cells assessed as inhibition of LPS-induced NO level up to 10 uM pretreated for 1 hr followed by LPS stimulation for 24 hrs by Griess reagent based assay; assay type: functional, cell-based; in short: as §1
[4] = tested on: Microglia; assay: Proinflammatory activity in Sprague-Dawley rat primary microglia cells assessed as induction of TNFalpha level up to 10 uM after 24 hrs in presence of FPR2 antagonist WRW4 by ELISA; assay type: cell-based
In short: (§2)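 Rat primary cortical microglia (Sprague-Dawley pups, 1–2 days old, >95% Iba-1/CD11b-positive) given agonist without LPS for 24 h; WRW4 added 30 min before agonist where indicated. Supernatant NO measured with Griess reagent (540 nm, 10 min room temperature); TNF-α and IL-1β by ELISA. Values normalized to vehicle-treated cells (100%).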

[5] = tested on: Microglia; assay: Cytotoxicity against Sprague-Dawley rat primary microglia cells assessed as cell death at 50 uM after 24 hrs by LDH assay; assay type: cell-based
[6] = tested on: Microglia; assay: Cytoprotection against LPS-induced cell death in Sprague-Dawley rat primary microglia cells at 1 to 5 uM pretreated for 1 hr followed by LPS stimulation for 24 hrs by LDH assay; assay type: functional, cell-based
[7] = biological target: T1, N-formyl peptide receptor 2 (Homo sapiens, UniProt P25090); assay: Agonist activity at FPR2 in human neutrophils assessed as induction of calcium mobilization measured every 5 secs for 240 secs by Fluo-4-AM dye based fluorometric method; assay type: functional; conditions: read-out: EC50
T1 sequence (P25090 whole entry): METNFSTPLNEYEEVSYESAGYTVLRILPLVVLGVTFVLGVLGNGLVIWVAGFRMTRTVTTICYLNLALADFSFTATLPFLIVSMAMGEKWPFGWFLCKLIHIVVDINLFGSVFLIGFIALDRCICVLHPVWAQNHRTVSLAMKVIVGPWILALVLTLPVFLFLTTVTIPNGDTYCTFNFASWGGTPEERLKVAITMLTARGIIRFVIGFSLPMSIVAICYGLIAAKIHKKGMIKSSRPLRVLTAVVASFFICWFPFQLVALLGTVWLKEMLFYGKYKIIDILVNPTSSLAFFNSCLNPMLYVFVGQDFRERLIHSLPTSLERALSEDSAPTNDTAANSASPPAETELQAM

[8] = tested on: Microglia; assay: Cytotoxicity against Sprague-Dawley rat primary microglia cells assessed as cell death at 0.5 to 10 uM after 24 hrs by LDH assay; assay type: cell-based
[9] = tested on: Microglia; assay: Proinflammatory activity in Sprague-Dawley rat primary microglia cells assessed as induction of IL-1beta level up to 10 uM after 24 hrs by ELISA; assay type: cell-based; in short: as §2
[10] = Half life in rat liver microsomes at 10 uM preincubated for 10 mins followed by NADPH addition by liquid chromatographic method; assay type: ADME, microsome
[11] = tested on: Microglia; assay: Cytoprotection against LPS-induced cell death in Sprague-Dawley rat primary microglia cells at 0.5 to 50 uM pretreated for 1 hr followed by LPS stimulation for 24 hrs by MTT assay; assay type: functional, cell-based
[12] = tested on: Microglia; assay: Proinflammatory activity in Sprague-Dawley rat primary microglia cells assessed as induction of NO level up to 10 uM after 24 hrs in presence of FPR2 antagonist WRW4 by Griess reagent based assay; assay type: cell-based; in short: as §2
[13] = biological target: T2, N-formyl peptide receptor 2 (Homo sapiens) (UniProt P25090); assay: Agonist activity at FPR2 in human neutrophils assessed as induction of calcium mobilization measured every 5 secs for 240 secs by Fluo-4-AM dye based fluorometric method relative to fMLF
T2 sequence (whole entry): T1 sequence (P25090 whole entry)

[14] = tested on: Microglia; assay: Anti-inflammatory activity in Sprague-Dawley rat primary microglia cells assessed as inhibition of LPS-induced TNFalpha level up to 10 uM pretreated for 1 hr followed by LPS stimulation for 24 hrs by ELISA; assay type: functional, cell-based; in short: as §1
[15] = tested on: Microglia; assay: Cytotoxicity against Sprague-Dawley rat primary microglia cells assessed as reduction in cell viability at 0.5 to 10 uM after 24 hrs by MTT assay; assay type: cell-based
[16] = tested on: Microglia; assay: Proinflammatory activity in Sprague-Dawley rat primary microglia cells assessed as induction of TNFalpha level up to 10 uM after 24 hrs by ELISA; assay type: cell-based; in short: as §2
[17] = Efflux ratio of apparent permeability in hCMEC/D3 cells at 5 to 10 uM after 2 hrs by UV-spectroscopic method; assay type: ADME, cell-based; conditions: human, hcmec/d3, 2 h
[18] = biological target: T1, N-formyl peptide receptor 2; assay: Agonist activity at human FPR2 expressed in human HL60 cells assessed as induction of calcium mobilization measured every 5 secs for 240 secs by Fluo-4-AM dye based fluorometric method; assay type: functional, cell-based; conditions: read-out: EC50
[19] = biological target: T3, fMet-Leu-Phe receptor (Homo sapiens) (UniProt P21462); assay: Agonist activity at human FPR1 expressed in human HL60 cells assessed as induction of calcium mobilization measured every 5 secs for 240 secs by Fluo-4-AM dye based fluorometric method relative to fMLF; assay type: functional, cell-based
T3 sequence (whole entry): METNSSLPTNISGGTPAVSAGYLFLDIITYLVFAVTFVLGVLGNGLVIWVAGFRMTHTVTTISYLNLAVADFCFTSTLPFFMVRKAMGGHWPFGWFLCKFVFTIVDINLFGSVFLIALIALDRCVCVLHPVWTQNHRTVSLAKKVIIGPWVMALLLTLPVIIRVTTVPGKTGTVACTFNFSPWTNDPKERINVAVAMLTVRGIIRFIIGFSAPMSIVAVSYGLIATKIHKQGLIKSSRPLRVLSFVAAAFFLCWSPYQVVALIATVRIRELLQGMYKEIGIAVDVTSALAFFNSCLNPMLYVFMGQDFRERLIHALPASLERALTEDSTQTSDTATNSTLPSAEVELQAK

[20] = tested on: Microglia; assay: Proinflammatory activity in Sprague-Dawley rat primary microglia cells assessed as induction of IL-1beta level up to 10 uM after 24 hrs in presence of FPR2 antagonist WRW4 by ELISA; assay type: cell-based; in short: as §2
[21] = biological target: T4, fMet-Leu-Phe receptor (Homo sapiens, UniProt P21462); assay: Agonist activity at human FPR1 expressed in human HL60 cells assessed as induction of calcium mobilization measured every 5 secs for 240 secs by Fluo-4-AM dye based fluorometric method; assay type: functional, cell-based; conditions: read-out: EC50
T4 sequence (P21462 whole entry): T3 sequence (whole entry)

[22] = tested on: Microglia; assay: Anti-inflammatory activity in Sprague-Dawley rat primary microglia cells assessed as inhibition of LPS-induced IL-1beta level up to 10 uM pretreated for 1 hr followed by LPS stimulation for 24 hrs by ELISA; assay type: functional, cell-based; in short: as §1
[23] = tested on: Microglia; assay: Proinflammatory activity in Sprague-Dawley rat primary microglia cells assessed as induction of NO level up to 10 uM after 24 hrs by Griess reagent based assay; assay type: cell-based; in short: as §2
[24] = Metabolic stability in rat liver microsomes assessed as parent compound remaining at 10 uM preincubated for 10 mins followed by NADPH addition measured after 30 mins by liquid chromatographic method; assay type: ADME, microsome; conditions: 0.5 h
[25] = biological target: T2, N-formyl peptide receptor 2 (Homo sapiens); assay: Agonist activity at human FPR2 expressed in human HL60 cells assessed as induction of calcium mobilization measured every 5 secs for 240 secs by Fluo-4-AM dye based fluorometric method relative to WKYMVM; assay type: functional, cell-based
[26] = biological target: T1, N-formyl peptide receptor 2; assay: Agonist activity at human FPR2 expressed in human HL60 cells assessed as induction of calcium mobilization; assay type: functional, cell-based
[27] = biological target: T2, N-formyl peptide receptor 2 (Homo sapiens); assay: Agonist activity at human FPR2 expressed in human HL60 cells assessed as induction of calcium mobilization relative to control; assay type: functional, cell-based
[28] = tested on: Microglia; assay: Anti-inflammatory activity in Sprague-Dawley rat primary microglia cells assessed as inhibition of LPS-induced TNFalpha level at 0.05 to 0.1 uM pretreated for 1 hr followed by LPS stimulation for 24 hrs by ELISA; assay type: functional, cell-based; in short: as §1
[29] = tested on: Microglia; assay: Anti-inflammatory activity in Sprague-Dawley rat primary microglia cells assessed as inhibition of LPS-induced TNFalpha level up to 10 uM pretreated for 1 hr followed by LPS stimulation for 24 hrs in presence of FPR2 antagonist WRW4 by ELISA; assay type: functional, cell-based; in short: as §1
[30] = tested on: Microglia; assay: Anti-inflammatory activity in Sprague-Dawley rat primary microglia cells assessed as inhibition of LPS-induced IL-1beta level at 0.05 to 0.1 uM pretreated for 1 hr followed by LPS stimulation for 24 hrs by ELISA; assay type: functional, cell-based; in short: as §1
[31] = tested on: Microglia; assay: Cytotoxicity against Sprague-Dawley rat primary microglia cells assessed as reduction in cell viability at 50 uM after 24 hrs by MTT assay; assay type: cell-based

SMILES | Microsomal intrinsic clearance (CLint) [1] [µL/min/mg] | inhibition [2] | inhibition [3] | Activity [4] | Activity [5] | Activity [6] | EC50 [7] [nM] | Activity [8] | Activity [9] | t1/2 [10] [h] | Activity [11] | Activity [12] | Efficacy [13] [%] | inhibition [14] | Activity [15] | Activity [16] | Ratio [17] | EC50 [18] [nM] | Efficacy [19] [%] | Stability [24] [%] | other results
O=C(Nc1ccc([N+](=O)[O-])cc1)N[C@H](Cc1cccnc1)C(=O)NCC1(c2ccccc2)CC1 | 7 | inactive | inactive | Non-Toxic | Toxic | Active | 120 | Non-Toxic | Non-Toxic | 1.65 | inactive | Non-Toxic | 90 | Active | Non-Toxic | Non-Toxic | 3.7 | 2900 | 145 | 45 | Activity [20]: Non-Toxic; EC50 [21]: 1500 nM; inhibition [22]: Active; Activity [23]: Non-Toxic; Efficacy [25]: 60%
O=C(Nc1ccc([N+](=O)[O-])cc1)N[C@@H](Cc1c[nH]c2ccccc12)C(=O)NCC1(c2ccccc2)CC1 |  |  |  |  |  |  |  |  |  |  |  |  |  |  |  |  |  |  |  | 11 | EC50 [26]: 7600 nM; Efficacy [27]: 60%
N#Cc1ccc(C[C@H](NC(=O)Nc2ccc(F)cc2)C(=O)NCC2(c3ccc(F)c(Cl)c3)CC2)cc1 | 14.4 | inactive | inactive | Non-Toxic | Toxic | Active | 190 | Non-Toxic | Non-Toxic | 0.8 | inactive | Non-Toxic | 130 | Active | Non-Toxic | Non-Toxic | 2.6 | 3900 | 55 | 33 | inhibition [28]: inactive; inhibition [29]: inactive; inhibition [30]: inactive; Activity [31]: Toxic; Activity [20]: Non-Toxic; EC50 [21]: 5200 nM; inhibition [22]: Active; Activity [23]: Non-Toxic; Efficacy [25]: 80%
